A short description of series [1]: Drug localization in nucleus of human HT-29 cells at 25 uM incubated for 30 to 120 mins by DAPI staining based fluorescence microscopic analysis. In kind it is ADME, subcellular. Conditions: ht-29, 25 µM, time 30-120 min. A digest of the protocol: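 HT-29 cells grown 24 h on coverslips in FBS-free medium, then exposed to 25 μM compound for 30 or 120 min at 37 °C. Mounted in DAPI medium and imaged by widefield fluorescence microscopy; compound emission collected at 578–610 nm, DAPI at 437–474 nm.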

Series [2] can be described thus: Drug localization in nucleus of Trypanosoma brucei at 5 uM incubated for 30 to 120 mins by DAPI staining based fluorescence microscopic analysis. The class given is ADME, subcellular. Conditions: time 30-120 min. A digest of the protocol: (§1)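 T. brucei at 1×10^7/mL exposed to 5 μM compound in FBS-free medium for 30 and 120 min at 37 °C; fixed in cold 4% paraformaldehyde, DAPI-stained and imaged by widefield microscopy. Compound excited with the 542–566 filter and emission collected at 578–610 nm.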

Series [3] has as its system Trypanosoma brucei. As to the kind of experiment: Antitrypanosomal activity against Trypanosoma brucei incubated for 72 hrs by alamar blue dye based fluorimetry analysis. In kind it is functional, organism-based. A digest of the protocol: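 Bloodstream-form T. brucei S16 (Lister 427, MiTat 1.2), 1×10^3 per well in HMI-9 with 20% hiFBS, exposed to increasing compound concentrations for 72 h at 37 °C, 5% CO2. Resazurin then added for 4 h, cells lysed with SDS, fluorescence read at ex 550/em 590 nm. IC50 from four-parameter logistic fit; three independent runs, each in triplicate.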
Background: Alamar Blue is a resazurin reagent that responds to reducing activity.

The subject of series [4] is Leishmania major. As to the kind of experiment: Antileishmanial activity against Leishmania major (MHOM/IL/80/Friedlin) promastigotes assessed as reduction in parasite growth incubated for 72 hrs by MTT assay. The class given is functional, organism-based. A digest of the protocol: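 L. major Friedlin promastigotes, 1×10^6/mL in modified RPMI-1640 with 10% hiFBS, exposed to increasing compound concentrations for 72 h at 28 °C; proliferation read by MTT; IC50 from four-parameter logistic fit versus untreated controls.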
(In general: Formazan colour is commonly taken as a measure of viable cells.)

For series [5], the system named is HT-29. As to the kind of experiment: Cytotoxicity against human HT-29 cells assessed as reduction in cell viability incubated for 48 hrs by MTT assay. Conditions: HT-29, 48 h. In kind it is functional, cell-based. The gist of the method: (§2)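 MTT assay: 5×10^3 cells per well in DMEM with 10% hiFBS (4.5 g/L glucose for HT-29, 1 g/L for MRC-5), exposed to increasing compound concentrations for 48 h at 37 °C. MTT added for 4 h, formazan dissolved in DMSO, absorbance read at 575 nm. IC50 from four-parameter logistic fit.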

Series [6] in a line: Cytotoxicity against human MRC5 cells assessed as reduction in cell viability incubated for 48 hrs by MTT assay. The class given is toxicity, cell-based. The gist of the method: as §2
Series [7] is described as follows: Selectivity index, ratio of IC50 for human MRC5 cells to IC50 for human HT-29 cells. The class given is toxicity. Conditions: MRC5 cells versus HT-29 cells, read-out: Selectivity Index. The gist of the method: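 Selectivity index: MRC-5 IC50 divided by HT-29 IC50.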
Series [8] can be described thus: Selectivity index, ratio of IC50 for cytotoxicity against human MRC5 cells to IC50 for antileishmanial activity against Leishmania major (MHOM/IL/80/Friedlin) promastigotes. The class given is toxicity, cell-based. Conditions: read-out: Selectivity Index. A digest of the protocol:
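Selectivity index: MRC-5 IC50 divided by L. major promastigote IC50.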

Series [9] can be described thus: Selectivity index, ratio of IC50 for cytotoxicity against human MRC5 cells to IC50 for antitrypanosomal activity against Trypanosoma brucei. In kind it is toxicity, cell-based. Conditions: MRC5 cells versus Trypanosoma brucei, read-out: Selectivity Index. A digest of the protocol: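 Selectivity index: MRC-5 IC50 divided by T. brucei IC50.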
Series [10] concerns Quadruplex DNA. As to the kind of experiment: Binding affinity to human G-quadruplex telomeric DNA F21T (5'-duplex GGG TTAGGG TTAGGG TTAGGG-3') assessed as change in melting temperature at 1 uM incubated for 5 min by FRET assay. The class given is nucleic-acid assay. The gist of the method: (§3)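 Fluorescently labelled oligonucleotide annealed (95 °C, 5 min) in 10 mM lithium cacodylate/90 mM LiCl, pH 7.2; 0.2 μM final, with or without ligand. Held 5 min at 25 °C, then heated 0.5 °C/min to 95 °C. Tm taken at normalized signal 0.5; ΔTm = Tm with ligand minus Tm without. Tested in duplicate.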

Series [11] relates to Quadruplex DNA. As to the kind of experiment: Binding affinity to parallel G-quadruplex DNA TGGGGT TGGGGT TGGGGT TGGGGT (unknown origin) by mass spectrometric analysis. The class given is nucleic-acid assay. The gist of the method: (§4)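 Native ESI-FTICR MS in negative ion mode under soft conditions, in 100 mM ammonium acetate; DNA at 5 μM with ligand at 10 μM.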
Series [12] has as its system Quadruplex DNA. As to the kind of experiment: Binding affinity to human G-quadruplex telomeric DNA F21T (5'-duplex GGG TTAGGG TTAGGG TTAGGG-3') by mass spectrometric analysis. The class given is nucleic-acid assay. A digest of the protocol: as §4
A short description of series [13]: Drug uptake in human HT-29 cells at 10 uM incubated for 2 hrs by fluorescence based multiplate reader method. Conditions: ht-29, 2 h. In kind it is ADME, cell-based. A digest of the protocol: (§5)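 225,000 trypsinized cells incubated with 10 μM compound in 0.75 mL medium for 2 h at 37 °C; washed three times with PBS, lysed in 3% SDS and sonicated. NDI fluorescence read at ex 485/em 535 nm, quantified against a calibration curve in cell lysate and normalized to BCA protein. Reported as % of compound added.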

Series [14] is described as follows: Drug uptake in human MRC5 cells at 10 uM incubated for 2 hrs by fluorescence based multiplate reader method. The class given is ADME, cell-based. Conditions: mrc5, 2 h. A digest of the protocol:
as §5

The nature of series [15]: Drug uptake in Trypanosoma brucei at 10 uM incubated for 2 hrs by fluorescence based multiplate reader method. The class given is ADME.
Series [16] can be described thus: Drug localization in cytoplasm of Trypanosoma brucei at 5 uM incubated for 30 to 120 mins by DAPI staining based fluorescence microscopic analysis. In kind it is ADME, subcellular. Conditions: time 30-120 min. A digest of the protocol: as §1
Series [17] relates to Quadruplex DNA. As to the kind of experiment: Binding affinity to human G-quadruplex telomeric DNA F21T (5'-duplex GGG TTAGGG TTAGGG TTAGGG-3') assessed as change in melting temperature at 2 uM incubated for 5 min by FRET assay. In kind it is nucleic-acid assay. The gist of the method:
as §3

In series [18] the test system is Quadruplex DNA. The series is described as follows: Binding affinity to human G-quadruplex telomeric DNA F21T (5'-duplex GGG TTAGGG TTAGGG TTAGGG-3') assessed as change in melting temperature at 5 uM incubated for 5 min by FRET assay. The class given is nucleic-acid assay. The gist of the method:
as §3

Three compounds from ChEMBL document CHEMBL5154742, “Thiosugar naphthalene diimide conjugates: G-quadruplex ligands with antiparasitic and anticancer activity” (Eur J Med Chem, 2022) can be followed below.

pIC50: −log10 of the molar value. The source made the active and inactive calls. The rule behind the calls is not given here.

As for `CN(C)CCCN1C(=O)c2ccc3c4c(c(NCc5cn(CCS[C@@H]6O[C@H](CO)[C@@H](O[C@H]7O[C@H](CO)[C@@H](O)[C@H](O)[C@H]7O)[C@H](O)[C@H]6O)nn5)cc(c24)C1=O)C(=O)N(CCCN(C)C)C3=O`, the Drug uptake result in [1] was “Active”; in series [2] it was “Active”; in series [13] it was 23.1%; in [14] it was 20.7%; in series [15] it was 4.3%; in [16], “Active”. For the same compound, the negative-log IC50 (pIC50) in series [3] was 7.22; in [4], 6.29; in series [5] it was 6.52. For the same compound, the concentration for half-maximal inhibition (IC50) at 48 h in series [6] stood at 2.94 µM. The selectivity ratio worked out at 9.8 in series [7], 5.7 in [8] and 49 in series [9]. The ΔTm in series [10] is 10 °C. In addition, the result in series [11] and in series [12] was Active.

For `O=C1c2ccc3c4c(c(NCc5cn(CCO[C@@H]6O[C@H](CO)[C@H](O)[C@H](O)[C@H]6O)nn5)cc(c24)C(=O)N1CCN1CCOCC1)C(=O)N(CCN1CCOCC1)C3=O`, the negative-log IC50 (pIC50) in [3] is 6.82; in [4], 4.56; in series [5], 5.44. Besides, the IC50 at 48 h in [6] was 10.4 µM. Further, the values for the selectivity ratio in series [7], in series [8] and in [9] were 2.9, 0.38 and 69.3, respectively. The ΔTm in series [10] was determined as 1 °C; in [17] it was 5 °C. The same compound came in with a Drug uptake in series [15] of 5.4%.

Turning to `O=C1c2ccc3c4c(c(NCc5cn(CCS[C@@H]6O[C@H](CO)[C@H](O)[C@H](O)[C@H]6O)nn5)cc(c24)C(=O)N1CCN1CCOCC1)C(=O)N(CCN1CCOCC1)C3=O`, the negative logarithm of the IC50 (pIC50) in [3] is 6.07; in series [4] it was 4.52; in series [5], 4.58. Further, the IC50 at 48 h in series [6] amounted to 23.5 µM. Moreover, the selectivity ratio in series [7] worked out at 0.9; in series [8] it was 0.8; in series [9], 27.6. In addition, the shift in melting temperature (ΔTm) in [10] is 1 °C; in series [18] it was 5 °C. In addition, the Drug uptake in series [15] was 6.8%.

The pIC50 is −log10 of the IC50, conventionally taken in molar units. As a reminder, the IC50 is the concentration needed to halve the response being measured. For orientation: ΔTm means the shift of the melting midpoint relative to a reference.
